In the library only some 9.2% were active in any assay of this set; here they are far more common.
HCT116 bCat-KO: beta-catenin-lacking colon tumor cell growth suppression | 1.5% of 140,000 active | HCT116 beta-catenin knockout viability, CellTiter-Glo, 60 h; hits give low values | viability, % at 10 µM;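 active means viability at or under a set limit, the compound median less 4 SD, cut at about 6% in these data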
Autophagy mod: alters autophagy in cells; AID 463193; 0.98% of 190,000 active; MEF GFP-LC3 puncta imaging; test concentration mostly 10 µM; calls only at 10 µM (by protocol);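 active means percentage of spot-positive cells more than 3 SD above its plate mean, without a fluorescence outlier flag or 80% toxicity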
PTEN del growth: growth suppressors of cells with PTEN tumor suppressor deletion. viability, % at 10 µM. 1.2% of 140,000 active. HCT116 PTEN-null viability, CellTiter-Glo, 60 h; hits give low values;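 active means viability at or below a set limit, 4 SD under the median of all tested compounds, cut at about 3.7% in these data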;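 further: PTEN knockout HCT116 line with beta catenin targeted HCT116 as companion control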
Lmaj promast: Leishmania major promastigote growth inhibition. Leishmania major promastigotes, resazurin fluorescence viability. inhibition, % at 10 µM. 9% of 200,000 active. AID 1063; in the data active means inhibition above about 50%;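 further: promastigotes grown with compound for 44 hours at 28 °C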
Dynein cargo inh: blocks dynein driven cargo transport along microtubules. 3617.4 mouse cells, GR-EGFP nuclear translocation imaging; test concentration mostly 20 µM; stimulated with dexamethasone, 1 µM; hits give low values. z-score, hits read low. 0.47% of 220,000 active. AID 1381;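 active means plate z-score of nuclear minus cytoplasmic receptor signal below a set negative limit, without overly bright fluorescence or cell loss, cut at about -3.5 in these data, passing the limit was not always enough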;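 further: z-score of nuclear minus cytoplasmic ring GR-EGFP intensity difference per well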
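Also added: dexamethasone, 1.0 µM final. Medium: tet-free, stripped-serum medium. Detection: fixed, Hoechst-stained cells imaged at 10x for EGFP. Read-out: nuclear-to-cytoplasmic GR-EGFP distribution per well. Times: induction 48 h, compound 1 h, agonist 30 min.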
Hits are given with their value; 0 = inactive; - = not tested or not shown; + = active, no number.

SMILES	HCT116 bCat-KO	Autophagy mod	PTEN del growth	Lmaj promast	Dynein cargo inh
COCCn1nnnc1C(c1ccccc1OC)N1CCN(c2ccccc2)CC1 (stereo not drawn)	0	+	0	0	0
O=C(CSc1nc2ccccc2c(=O)[nH]1)Nc1ccc(S(=O)(=O)N2CCCC2)cc1	0	0	0	0	0
CCCCN(Cc1ccccc1)S(=O)(=O)c1cc(Br)cc2c1N(C(C)=O)C(C)C2 (stereo not drawn)	0	0	0	98	0
COc1ccc(CCN(C(=O)c2ccco2)C(C(=O)NC2CCCC2)c2ccncc2)cc1OC (stereo not drawn)	-	0	-	0	0
c1cncc(C(c2nnnn2C2CCCCC2)N2CCCCC2)c1 (stereo not drawn)	-	0	-	0	0
CCOc1cc(/C=C/c2ccc3cccc([N+](=O)[O-])c3n2)ccc1OCC(=O)N(C)C	-	0	-	0	0
CCOc1ccc2c(c1)C(N(CCN1CCOCC1)C(=S)Nc1ccccc1OC)CC(C)(C)O2 (stereo not drawn)	-	0	-	59	0
COc1ccc(S(=O)(=O)N2CCOCC2)cc1C(=O)Nc1cc(C)on1	0	0	0	0	0
O=C(Nc1ccc2c(c1)CCC2)c1ccc(F)cc1	0	0	0	0	0
Cc1ccc(/C=N/n2c(C)nc3ccccc3c2=O)o1	-	0	-	0	0
CC(C)CCSc1nc(N)c(C#N)cc1C#N	0	0	0	76	0
CC(CCc1ccccc1)NC(=O)CCN1N=C(c2ccccc2)CCC1=O (stereo not drawn)	-	0	-	0	0
COc1cc(/C=N/n2nnnc2N)ccc1OCc1c(C)no[n+]1[O-]	0	0	0	54	0
CCN(CC)CCNC(=O)c1c(O)c2cc(OC)c(OC)cc2[nH]c1=O	0	0	0	78.6	0
CC1CCN(C(=O)CSc2nc3ccccc3c(=O)n2Cc2ccc3c(c2)OCO3)CC1	0	0	0	0	0
Cn1c(=O)[nH]c(=O)c2c1nc(N1CCN(Cc3ccccc3)CC1)n2CCCc1ccccc1	5.6	0	0	0	0
CCOC(=O)C1CCN(C(=O)C2CCCCC2)CC1	0	0	0	0	0
C=CCNCC#CCOc1ccc(OC)cc1	0	0	0	98.9	0
CC(Nc1nc(N2CCCCC2)nc2ccccc12)c1ccccc1 (stereo not drawn)	4.2	0	0	100.4	0
CC1CCC(C(C)C)C(OC(=O)Cn2c(-c3ccc(Cl)cc3)[n+](C)c3ccccc32)C1 (stereo not drawn)	-	-	-	-	0
CN1CCN(S(=O)(=O)c2ccc(Cc3ccc(S(=O)(=O)N4CCN(C)CC4)cc3)cc2)CC1	0	+	0	65	0
CCCCNS(=O)(=O)c1ccc2nc(-c3cccnc3)cc(C(=O)NC3CC3)c2c1	0.3	0	0.4	0	0
CC(C)(CNS(=O)(=O)c1ccc(Cl)cc1)N1CCCCC1	0	0	0	81	0
O=C(NC1=NCCS1)c1ccc([N+](=O)[O-])cc1Cl	-	0	-	0	0
Cc1ccc(-c2csc(NC(=O)C3CCN(S(=O)(=O)c4cccs4)CC3)n2)cc1	0	0	0	76	0
SMILES	HCT116 bCat-KO	Autophagy mod	PTEN del growth	Lmaj promast	Dynein cargo inh
COc1cccc(NC(=O)CSc2nc3ccccc3cc2Cc2ccccc2)c1	0	0	0	0	0
CCCCOC(=O)C1=C(C)Nc2ncnn2C1c1cccc(OC)c1 (stereo not drawn)	0	0	0	61	0
COc1ccc(N2CCN(C(=O)c3ccc(CS(=O)(=O)c4ccc(OC)cc4)o3)CC2)cc1	0	0	0	81	0
CC1(C)CN(c2ccccc2)N(C(=O)c2ccc(F)cc2)C1=O	0	0	0	0	0
CSc1nc(N)c(C(=O)NC2CCCCC2)s1	-	-	-	-	0
O=C1C=C(NNC(=O)c2ccncc2)CC(c2ccccc2)C1 (stereo not drawn)	-	0	-	0	0
Cc1ccc(C(c2c(C)n(C)n(-c3ccccc3)c2=O)c2c(C)n(C)n(-c3ccccc3)c2=O)s1	-	0	-	94	0
CN1CCN(S(=O)(=O)c2ccc(-c3ccc(Cl)cc3)cc2)CC1	0	0	0	0	0
Cc1nc2c(ccc3nc(NC(=O)Cc4ccccc4)sc32)s1	0	0	0	0	0
COc1ccc(C(=O)CCN2CCCCCC2)cc1	1.2	0	1.3	85.2	0
Cc1c(Br)c(C(F)(F)F)nn1CC(=O)NCc1ccccc1	0	0	0	0	0
CNC(=S)N/N=C/C1=CCC2CC1C2(C)C (stereo not drawn)	0	0	0	97	0
Cc1cccc(NC(=S)NNC(=O)CCn2cc(C)cn2)c1	0	0	0	0	0
CCCCNCCOCCOc1ccccc1-c1ccccc1	0	0	0	92	0
O=C(CSc1n[nH]c(-c2ccccc2)n1)Nc1ccc(Br)cn1	0	0	0	54.4	0
N#CC1=C(N)Oc2c(ccc3cccnc23)C1c1cccnc1 (stereo not drawn)	4.5	0	0	0	0
COc1ccc(N2C(=O)C(CN3CCN(C)CC3)C2c2ccccc2)cc1 (stereo not drawn)	-	0	-	95.3	0
CN1CCN(C(=O)/C(=C\c2cccc([N+](=O)[O-])c2)NC(=O)c2cccs2)CC1	-	0	-	0	0
COc1ccc(S(=O)(=O)Cc2ccc(C(=O)N3CCN(Cc4ccccc4)CC3)o2)cc1	0	0	0	99	0
COc1ccc2[nH]c(=O)c(CN(Cc3cccnc3)C(=S)NCC3CCCO3)cc2c1 (stereo not drawn)	-	0	-	0	0
C=CCN=c1scc(-c2ccc3c(c2)NC(=O)CO3)n1/N=C(\C)c1ccccn1	-	0	-	57.3	0
COCCNCc1ccc(Cl)cc1Cl	-	0	-	0	0
COc1cc(C(=O)OCCN2CCOCC2)ccc1O	0	0	0	55.7	0
COC(=O)c1cc(OC)c(OC)cc1NC(=S)N1CCN(C/C=C/c2ccccc2)CC1	0	0	0	99	0
Cc1ccc(OCC(=O)Nc2ccc(Cl)cc2)c(-n2nc3ccccc3n2)c1	0	+	0	0	0
SMILES	HCT116 bCat-KO	Autophagy mod	PTEN del growth	Lmaj promast	Dynein cargo inh
COc1cc(/C=N/N=C(/N)c2nonc2N)cc(Br)c1OCc1ccccc1C	0	0	0	75	0
COc1ccccc1NC(=O)C1=C(C)Nc2nc(-c3cccs3)nn2C1c1cccnc1 (stereo not drawn)	0	0	0	97	0
C(=C1/CCCC2=C1Nc1ncnn1C2c1ccccc1)/c1ccccc1 (stereo not drawn)	1.5	0	1.5	100	0
O=C(CCCn1c(=S)[nH]c2cc3c(cc2c1=O)OCO3)N1CCN(c2ccccc2)CC1	0	0	0	0	0
COc1ccc(C)cc1NC(=O)C1COc2ccccc2O1 (stereo not drawn)	-	0	-	0	0
CC1(C)NC(=O)N(CCCCOc2ccc(Cl)cc2C=O)C1=O	-	0	-	57.0	0
CC(=O)Nc1cc2c(cc1C(=O)C(C)C)OCCO2	0	0	0	0	0
CCn1c(S(=O)(=O)O)nc2ccccc21	-	-	-	-	0
CCOc1ccc(-n2c(SCC(=O)NCc3ccco3)nnc2-c2c[nH]c3ccccc23)cc1	0	-	0	93	0
COc1ccc(Cn2c(=O)cc(N)n(-c3ccccc3C)c2=O)cc1	-	-	-	-	0
C=CCn1c(=O)[nH]c2cc(C(=O)N3CCN(c4cc(C)ccc4C)CC3)ccc2c1=O	0	0	0	0	0
CC(=O)c1ccc(N2CCN(C(=O)c3ccc(Cn4c(=S)[nH]c5ccc(N6CCOCC6)cc5c4=O)cc3)CC2)cc1	-	0	-	97.9	0
COc1cnc(-c2ccccn2)nc1Oc1ccc(Cl)cc1	0	0	0	71.2	-
C=CCNc1nc(N2CCCC2)nc2ccccc12	0	0	0	99.7	0
Cc1cc(C(=O)OCC(=O)NC2CCS(=O)(=O)C2)c2ccccc2n1 (stereo not drawn)	-	0	-	0	0
COc1ccc(Br)c(C(=O)N2CCN(S(=O)(=O)c3cccs3)CC2)c1	-	-	-	-	0

Assay outcomes from PubChem.
